# Assays:
# Plasmodium falciparum [1] = experiment: Inhibitory activity against Plasmodium falciparum FcB1
# Aminopeptidase N = target: T1, Aminopeptidase N (Plasmodium falciparum FcB1/Columbia, UniProt O96935); experiment: Inhibitory activity for Plasmodium falciparum Zinc aminopeptidase
# T1 sequence (O96935 whole entry): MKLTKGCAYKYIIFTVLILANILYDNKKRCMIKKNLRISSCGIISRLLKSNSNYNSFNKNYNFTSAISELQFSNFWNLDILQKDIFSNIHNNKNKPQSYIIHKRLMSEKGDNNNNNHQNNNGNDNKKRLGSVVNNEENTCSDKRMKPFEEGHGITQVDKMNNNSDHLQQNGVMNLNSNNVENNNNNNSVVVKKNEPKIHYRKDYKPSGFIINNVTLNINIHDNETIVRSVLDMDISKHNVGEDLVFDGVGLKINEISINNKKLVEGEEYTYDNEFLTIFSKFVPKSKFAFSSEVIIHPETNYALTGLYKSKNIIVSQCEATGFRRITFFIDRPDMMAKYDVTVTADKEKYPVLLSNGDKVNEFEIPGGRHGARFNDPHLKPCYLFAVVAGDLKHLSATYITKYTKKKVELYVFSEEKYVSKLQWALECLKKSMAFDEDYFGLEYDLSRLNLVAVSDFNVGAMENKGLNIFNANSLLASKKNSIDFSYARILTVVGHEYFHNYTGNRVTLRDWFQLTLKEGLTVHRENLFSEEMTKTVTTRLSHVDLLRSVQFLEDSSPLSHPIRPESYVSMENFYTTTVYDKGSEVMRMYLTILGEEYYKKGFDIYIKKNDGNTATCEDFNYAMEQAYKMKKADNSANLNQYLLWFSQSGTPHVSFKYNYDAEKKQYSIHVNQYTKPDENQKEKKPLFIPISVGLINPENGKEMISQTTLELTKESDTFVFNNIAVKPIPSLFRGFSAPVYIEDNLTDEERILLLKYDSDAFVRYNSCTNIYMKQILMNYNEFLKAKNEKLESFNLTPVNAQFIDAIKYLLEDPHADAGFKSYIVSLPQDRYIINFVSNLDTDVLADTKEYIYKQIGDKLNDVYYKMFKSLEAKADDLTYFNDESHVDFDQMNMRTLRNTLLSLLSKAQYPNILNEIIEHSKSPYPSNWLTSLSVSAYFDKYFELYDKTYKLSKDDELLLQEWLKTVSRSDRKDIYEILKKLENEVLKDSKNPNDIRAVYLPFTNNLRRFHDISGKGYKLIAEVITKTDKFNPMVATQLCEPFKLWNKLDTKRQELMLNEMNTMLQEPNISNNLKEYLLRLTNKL
# Plasmodium falciparum [2] = experiment: Inhibitory activity against Plasmodium falciparum Zinc-aminopeptidase PfA-M1 at 10 uM; assay type: functional
# Method in brief: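 Native purified PfA-M1, diluted 10-fold in 25 mM Tris-HCl pH 7.4. Enzyme pre-incubated 10 min at rt with inhibitor (10 µM final, DMSO present), then Leu-pNA substrate added. Kinetics followed at 405 nm. Initial velocities normalized to the no-inhibitor control (Vmax). Single-point percent inhibition (Z' 0.82). Bestatin as reference.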
IC50 (Plasmodium falciparum [1]) [nM],SMILES,IC50 (Aminopeptidase N) [nM],inhibition at 10 µM (Plasmodium falciparum [2]) [%]
317,CC(C)CN(CCCN1CCN(CCCNc2ccnc3cc(Cl)ccc23)CC1)C(=O)CC(=O)NO,854,–
151,CC(C)CC(C(=O)NO)C(=O)N(CCCN1CCN(CCCNc2ccnc3cc(Cl)ccc23)CC1)CC(C)C (centres undefined),–,–
29000,CC(C)C[C@H](NC(=O)[C@@H](O)[C@H](N)Cc1ccccc1)C(=O)O [UBENIMEX],–,–

SMILES,IC50 (Plasmodium falciparum [1]) [nM],IC50 (Aminopeptidase N) [nM],inhibition at 10 µM (Plasmodium falciparum [2]) [%]
O=C(O)CCC(=O)N(CCCN1CCN(CCCNc2ccnc3cc(Cl)ccc23)CC1)CC1CC1,1380,> 10000,22
NCCC(=O)N(CCCN1CCN(CCCNc2ccnc3cc(Cl)ccc23)CC1)CC1CC1,398,21000,–
